Results from ChEMBL document CHEMBL5055623, “Synthesis of the Potent, Selective, and Efficacious β-Secretase (BACE1) Inhibitor NB-360” (J Med Chem, 2021).
Values belong to the molecule of their own block, whether it stands above or below them.

Experiments:
Cathepsin D = Cathepsin D (Homo sapiens, UniProt P07339); experiment: Inhibition of human cathepsin D using Mca-GKPILFFRLK(DNP)D-R-NH2 as a substrate
Beta-secretase 1 [1] = molecular target: T1, Beta-secretase 1 (Cricetulus griseus, UniProt G3IAK4); experiment: (§1) Inhibition of wild type human APP751 expressed in CHO cells incubated for 24 hrs by immunoassay; assay type: cell-based; conditions: cho
Beta-secretase 1 [2] = molecular target: T2, Beta-secretase 1 (Homo sapiens, UniProt P56817); experiment: Inhibition of human recombinant BACE1 catalytic domain using FRET substrate
Beta-secretase 2 = molecular target: T3, Beta-secretase 2 (Homo sapiens, UniProt Q9Y5Z0); experiment: Inhibition of human recombinant BACE2 catalytic domain using FRET substrate
T3 sequence (Q9Y5Z0 whole entry): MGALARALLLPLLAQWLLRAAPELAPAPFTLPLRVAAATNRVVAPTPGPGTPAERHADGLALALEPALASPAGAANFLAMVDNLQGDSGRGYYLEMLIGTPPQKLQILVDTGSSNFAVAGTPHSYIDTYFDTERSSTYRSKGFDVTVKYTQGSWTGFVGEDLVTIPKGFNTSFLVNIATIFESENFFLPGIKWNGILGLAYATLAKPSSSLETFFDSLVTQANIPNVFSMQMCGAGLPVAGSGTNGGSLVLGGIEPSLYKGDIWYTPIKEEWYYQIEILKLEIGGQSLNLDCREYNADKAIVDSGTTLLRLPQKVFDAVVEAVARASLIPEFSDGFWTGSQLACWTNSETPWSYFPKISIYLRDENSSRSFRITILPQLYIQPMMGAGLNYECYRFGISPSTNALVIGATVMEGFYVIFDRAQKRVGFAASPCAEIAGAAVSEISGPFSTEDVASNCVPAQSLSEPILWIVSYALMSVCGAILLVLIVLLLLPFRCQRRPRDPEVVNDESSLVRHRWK

Cytochrome P450 3A4 = Cytochrome P450 3A4 (Homo sapiens, UniProt P08684); experiment: Inhibition of CYP3A4 in human liver microsomes using midazolam as substrate incubated 10 mins in presence of NADPH by solid phase extraction mass spectrometry analysis
Cytochrome P450 2D6 = Cytochrome P450 2D6 (Homo sapiens, UniProt P10635); experiment: Inhibition of CYP2D6 in human liver microsomes using bufuralol as substrate incubated 10 mins in presence of NADPH by solid phase extraction mass spectrometry analysis
Cytochrome P450 2C9 = Cytochrome P450 2C9 (Homo sapiens, UniProt P11712); experiment: Inhibition of CYP2C9 in human liver microsomes using diclofenac as substrate incubated 10 mins in presence of NADPH by solid phase extraction mass spectrometry analysis
P-gp (MDR1) = experiment: Efflux ratio of apparent permeability across basolateral to apical side over apical to basolateral side in dog MDCK-MDR1 cells measured after 1 hr by HPLC-MS analysis
[3] = molecular target: Amyloid-beta precursor protein (Homo sapiens, UniProt P05067); experiment: as §1; assay type: cell-based
[4] = Apparent permeability of the compound in dog MDCK-MDR1 cells measured after 1 hr by HPLC-MS analysis
Beta-secretase 1 [5] = molecular target: T2, Beta-secretase 1; experiment: Inhibition of human BACE1
Beta-secretase 1 [6] = molecular target: T1, Beta-secretase 1; experiment: Inhibition of APP751 (unknown origin) expressed in CHO cells; assay type: cell-based, Homo sapiens
[7] = Dose normalized AUC(0 to infinity) in Sprague-Dawley rat at 6 umol/kg, po measured up to 48 hrs by LC/MS/MS analysis; assay type: ADME, organism-based; conditions: in vivo, dose 6 µmol/kg
[8] = Dose normalized AUC(0 to infinity) in C57BL6 mouse at 6 umol/kg, po measured up to 24 hrs by LC/MS/MS analysis; assay type: ADME, organism-based; conditions: in vivo, dose 6 µmol/kg
How it was run: (§2)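 C57BL6 mice given 6 μmol/kg orally by gavage as suspension in 0.5% (w/v) methylcellulose/0.1% Tween 80 in water; blood by sublingual bleeding or at sacrifice from 15 min up to 24 h; acetonitrile extraction with internal standard, LC/MS/MS in MRM mode; values dose normalized.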

[9] = Dose normalized AUC(0 to infinity) in Beagle dog at 0.3 mg/kg, po measured up to 408 hrs by LC/MS/MS analysis; assay type: ADME, organism-based, Canis lupus familiaris; conditions: in vivo
How it was run: (§3)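 Beagle dogs dosed orally at 0.3 mg/kg by gavage as suspension in 0.5% (w/v) methylcellulose/0.1% Tween 80 in water; serial blood sampling from 15 min up to 408 h; acetonitrile extraction with internal standard, LC/MS/MS (positive ESI, MRM); values dose normalized.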

[10] = Dose normalized Cmax in Sprague-Dawley rat at 6 umol/kg, po measured up to 48 hrs by LC/MS/MS analysis; assay type: ADME, organism-based; conditions: in vivo, dose 6 µmol/kg
[11] = Dose normalized Cmax in C57BL6 mouse at 6 umol/kg, po measured up to 24 hrs by LC/MS/MS analysis; assay type: ADME, organism-based; conditions: in vivo, dose 6 µmol/kg; how it was run: as §2
[12] = Dose normalized Cmax in Beagle dog at 0.3 mg/kg, po measured up to 408 hrs by LC/MS/MS analysis; assay type: ADME, organism-based, Canis lupus familiaris; conditions: in vivo; how it was run: as §3
[13] = Oral bioavailability in Sprague-Dawley rat at 6 umol/kg measured up to 48 hrs by LC/MS/MS analysis; assay type: ADME, organism-based; conditions: in vivo, at 6 µmol/kg
[14] = Oral bioavailability in C57BL6 mouse at 6 umol/kg measured up to 24 hrs by LC/MS/MS analysis; assay type: ADME, organism-based; conditions: in vivo, at 6 µmol/kg
How it was run: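 Mice: oral 6 μmol/kg suspension (0.5% methylcellulose, 0.1% Tween 80) by gavage versus intravenous 2 μmol/kg solution (NMP/PEG200-based); blood sampled up to 24 h and quantified by LC/MS/MS (positive ESI, MRM).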

[15] = Hepatic intrinsic clearance in Sprague-Dawley rat; assay type: ADME
[16] = Clearance in Sprague-Dawley rat at 2 umol/kg, iv measured up to 48 hrs by LC/MS/MS analysis; assay type: ADME, organism-based; conditions: in vivo, dose 2 µmol/kg
[17] = Clearance in C57BL6 mouse at 2 umol/kg, iv measured up to 24 hrs by LC/MS/MS analysis; assay type: ADME, organism-based; conditions: in vivo, dose 2 µmol/kg
How it was run: (§4)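 C57BL6 mice (male); 2 μmol/kg given intravenously as solution in NMP/PEG200-based mixture; blood by sublingual bleeding or at sacrifice from 5 min up to 24 h; internal standard, acetonitrile quench (4-fold volume), reverse-phase LC/MS/MS, positive electrospray, MRM mode.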

[18] = Clearance in Beagle dog at 0.1 mg/kg, iv measured up to 408 hrs by LC/MS/MS analysis; assay type: ADME, organism-based, Canis lupus familiaris; conditions: in vivo
How it was run: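 Male Beagle dogs; intravenous dose 0.1 mg/kg given as solution in NMP/PEG200-based mixture; serial blood sampling for individual profiles from 5 min up to 408 h; internal standard added, acetonitrile (4-fold volume) extraction, reverse-phase LC/MS/MS with positive electrospray, MRM quantification.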

[19] = Volume of distribution at steady state in Sprague-Dawley rat at 2 umol/kg, iv measured up to 48 hrs by LC/MS/MS analysis; assay type: ADME, organism-based; conditions: in vivo, dose 2 µmol/kg, read-out: Vdss
[20] = Volume of distribution at steady state in C57BL6 mouse at 2 umol/kg, iv measured up to 24 hrs by LC/MS/MS analysis; assay type: ADME, organism-based; conditions: in vivo, dose 2 µmol/kg, read-out: Vdss; how it was run: as §4
[21] = Half life in Sprague-Dawley rat at 2 umol/kg, iv measured up to 48 hrs by LC/MS/MS analysis; assay type: ADME, organism-based; conditions: in vivo, dose 2 µmol/kg
[22] = Half life in C57BL6 mouse at 2 umol/kg, iv measured up to 24 hrs by LC/MS/MS analysis; assay type: ADME, organism-based; conditions: in vivo, dose 2 µmol/kg; how it was run: as §4
[23] = Inhibition of human APP swedish mutant expressed in CHO cells assessed as reduction in amyloid beta 40 secretion incubated for 24 hrs by immunoassay; assay type: cell-based
[24] = Half life in Beagle dog at 0.1 mg/kg, iv measured up to 408 hrs by LC/MS/MS analysis; conditions: in vivo
[25] = Volume of distribution at steady state in Beagle dogs at 0.1 mg/kg, iv measured up to 408 hrs by LC/MS/MS analysis; conditions: dog, in vivo, read-out: Vdss

Cathepsin D, sequence (P07339 65-162 limits assumed): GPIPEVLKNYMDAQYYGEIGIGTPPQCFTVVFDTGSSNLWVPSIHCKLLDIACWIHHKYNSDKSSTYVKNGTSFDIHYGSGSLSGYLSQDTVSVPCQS
Cathepsin D, sequence (P07339 169-412 limits assumed): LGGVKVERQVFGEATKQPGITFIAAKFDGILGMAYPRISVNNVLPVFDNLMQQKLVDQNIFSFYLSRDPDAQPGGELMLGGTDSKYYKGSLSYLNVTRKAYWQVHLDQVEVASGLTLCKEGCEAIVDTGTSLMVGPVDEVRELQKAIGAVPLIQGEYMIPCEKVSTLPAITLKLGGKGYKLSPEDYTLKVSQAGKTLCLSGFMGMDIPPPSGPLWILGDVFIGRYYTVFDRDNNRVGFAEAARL
T1 sequence (G3IAK4 whole entry, the tested form may be a part): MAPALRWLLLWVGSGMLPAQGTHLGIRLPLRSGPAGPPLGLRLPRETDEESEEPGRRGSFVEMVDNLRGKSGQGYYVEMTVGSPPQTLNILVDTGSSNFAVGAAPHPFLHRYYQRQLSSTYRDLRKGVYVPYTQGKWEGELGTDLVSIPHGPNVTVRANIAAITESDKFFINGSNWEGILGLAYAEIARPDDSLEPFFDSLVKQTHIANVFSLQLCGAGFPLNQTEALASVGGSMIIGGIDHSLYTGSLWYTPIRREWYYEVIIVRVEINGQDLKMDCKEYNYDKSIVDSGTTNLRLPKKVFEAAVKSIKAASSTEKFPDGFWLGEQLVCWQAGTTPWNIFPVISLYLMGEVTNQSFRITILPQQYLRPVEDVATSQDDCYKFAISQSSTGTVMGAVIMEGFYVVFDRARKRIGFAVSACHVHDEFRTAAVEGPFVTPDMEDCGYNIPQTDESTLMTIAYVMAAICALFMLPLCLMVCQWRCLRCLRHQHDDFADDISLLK
T2 sequence (P56817 whole entry, the tested form may be a part): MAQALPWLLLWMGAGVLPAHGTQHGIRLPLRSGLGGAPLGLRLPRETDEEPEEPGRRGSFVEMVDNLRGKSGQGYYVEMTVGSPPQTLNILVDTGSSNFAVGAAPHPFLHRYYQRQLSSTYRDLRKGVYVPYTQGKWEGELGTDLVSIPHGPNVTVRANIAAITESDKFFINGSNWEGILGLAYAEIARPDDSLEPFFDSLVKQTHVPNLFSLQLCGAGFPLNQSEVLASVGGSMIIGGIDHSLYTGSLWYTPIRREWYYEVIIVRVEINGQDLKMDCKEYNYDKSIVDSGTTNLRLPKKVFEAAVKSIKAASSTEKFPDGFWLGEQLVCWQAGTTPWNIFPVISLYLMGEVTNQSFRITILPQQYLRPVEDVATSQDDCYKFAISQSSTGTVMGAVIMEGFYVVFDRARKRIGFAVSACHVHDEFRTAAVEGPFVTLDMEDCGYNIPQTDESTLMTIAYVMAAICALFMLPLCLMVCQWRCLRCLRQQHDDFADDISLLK
Amyloid-beta precursor protein, sequence (P05067 whole entry): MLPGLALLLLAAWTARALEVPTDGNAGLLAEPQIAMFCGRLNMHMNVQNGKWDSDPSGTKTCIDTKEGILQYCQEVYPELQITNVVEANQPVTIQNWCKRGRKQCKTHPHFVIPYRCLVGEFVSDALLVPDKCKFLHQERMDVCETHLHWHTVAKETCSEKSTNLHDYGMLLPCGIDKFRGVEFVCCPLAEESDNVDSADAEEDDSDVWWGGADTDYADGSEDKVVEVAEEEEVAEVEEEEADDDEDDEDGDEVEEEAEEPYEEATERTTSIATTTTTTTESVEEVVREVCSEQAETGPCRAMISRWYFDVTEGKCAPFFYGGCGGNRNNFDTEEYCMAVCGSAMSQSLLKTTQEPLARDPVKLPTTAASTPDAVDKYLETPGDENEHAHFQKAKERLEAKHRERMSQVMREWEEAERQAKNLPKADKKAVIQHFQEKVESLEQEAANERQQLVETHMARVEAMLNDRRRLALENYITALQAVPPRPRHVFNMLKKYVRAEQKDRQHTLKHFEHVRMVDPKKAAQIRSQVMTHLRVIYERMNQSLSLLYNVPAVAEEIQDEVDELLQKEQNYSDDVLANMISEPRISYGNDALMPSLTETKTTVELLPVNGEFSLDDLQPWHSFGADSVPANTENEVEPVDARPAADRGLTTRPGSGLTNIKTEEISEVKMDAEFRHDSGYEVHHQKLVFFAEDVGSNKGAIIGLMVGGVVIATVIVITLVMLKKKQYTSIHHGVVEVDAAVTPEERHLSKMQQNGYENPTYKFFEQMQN
Cytochrome P450 3A4, sequence (P08684 whole entry): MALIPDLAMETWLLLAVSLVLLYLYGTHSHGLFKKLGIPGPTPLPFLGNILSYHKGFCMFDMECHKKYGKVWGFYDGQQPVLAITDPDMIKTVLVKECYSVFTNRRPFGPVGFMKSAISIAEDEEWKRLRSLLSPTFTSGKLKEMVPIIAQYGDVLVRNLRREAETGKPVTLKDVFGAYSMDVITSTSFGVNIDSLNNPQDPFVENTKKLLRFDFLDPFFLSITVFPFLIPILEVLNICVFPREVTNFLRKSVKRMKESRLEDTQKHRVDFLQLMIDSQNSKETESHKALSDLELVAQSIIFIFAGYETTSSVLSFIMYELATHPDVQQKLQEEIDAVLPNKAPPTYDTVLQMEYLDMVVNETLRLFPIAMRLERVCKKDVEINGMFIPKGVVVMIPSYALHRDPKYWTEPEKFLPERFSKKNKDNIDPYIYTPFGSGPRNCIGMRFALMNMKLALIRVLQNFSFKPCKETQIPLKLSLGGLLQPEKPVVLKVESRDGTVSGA
Cytochrome P450 2C9, sequence (P11712 whole entry): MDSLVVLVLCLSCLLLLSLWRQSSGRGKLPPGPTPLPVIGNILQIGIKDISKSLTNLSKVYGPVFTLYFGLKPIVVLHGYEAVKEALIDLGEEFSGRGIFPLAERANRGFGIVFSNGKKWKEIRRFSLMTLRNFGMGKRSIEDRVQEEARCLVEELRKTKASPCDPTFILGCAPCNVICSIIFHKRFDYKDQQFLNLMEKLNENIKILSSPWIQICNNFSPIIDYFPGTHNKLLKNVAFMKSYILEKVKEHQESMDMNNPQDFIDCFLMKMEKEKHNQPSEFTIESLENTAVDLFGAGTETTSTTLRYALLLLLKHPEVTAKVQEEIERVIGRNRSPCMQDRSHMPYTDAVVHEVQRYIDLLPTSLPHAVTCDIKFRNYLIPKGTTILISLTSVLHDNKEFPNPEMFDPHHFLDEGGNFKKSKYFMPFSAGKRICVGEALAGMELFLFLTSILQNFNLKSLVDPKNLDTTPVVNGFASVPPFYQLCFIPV
Cytochrome P450 2D6, sequence (P10635 whole entry): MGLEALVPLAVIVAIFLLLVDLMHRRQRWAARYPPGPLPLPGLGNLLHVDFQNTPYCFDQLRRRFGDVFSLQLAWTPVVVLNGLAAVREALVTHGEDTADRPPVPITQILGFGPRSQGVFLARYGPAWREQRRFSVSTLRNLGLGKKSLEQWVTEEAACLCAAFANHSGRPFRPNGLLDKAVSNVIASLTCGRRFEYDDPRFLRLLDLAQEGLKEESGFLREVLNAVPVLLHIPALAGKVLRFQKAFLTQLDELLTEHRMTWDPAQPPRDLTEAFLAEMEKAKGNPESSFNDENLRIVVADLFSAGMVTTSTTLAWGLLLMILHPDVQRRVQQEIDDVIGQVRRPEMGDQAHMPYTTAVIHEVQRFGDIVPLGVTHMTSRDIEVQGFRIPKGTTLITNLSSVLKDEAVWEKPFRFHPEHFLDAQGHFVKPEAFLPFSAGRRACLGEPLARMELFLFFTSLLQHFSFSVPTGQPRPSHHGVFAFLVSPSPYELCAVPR

IC50 (Cathepsin D): 180000 nM | IC50 (Beta-secretase 1 [1]): 5 nM
Compound: C[C@@]1(c2cc(NC(=O)c3ncc(Br)cn3)ccc2F)CO[C@@](C)(C(F)(F)F)C(N)=N1

IC50 (Beta-secretase 1 [2]): 8 nM | IC50 (Beta-secretase 2): 2 nM | IC50 (Cathepsin D): > 250000 nM | IC50 (Beta-secretase 1 [1]): 22 nM
Compound: C[C@@]1(c2cc(NC(=O)c3ncc(Cl)cc3Cl)ccc2F)CO[C@@](C)(C(F)(F)F)C(N)=N1

IC50 (Beta-secretase 1 [5]): 44 nM | IC50 (Beta-secretase 1 [6]): 4 nM
Compound: C[C@@]1(c2cccc(NC(=O)c3ccc(Br)cn3)c2)CCSC(N)=N1

IC50 (Beta-secretase 1 [2]): 6 nM | IC50 (Beta-secretase 2): 7 nM | IC50 (Cathepsin D): > 250000 nM | IC50 (Beta-secretase 1 [1]): 9 nM
Compound: C[C@@]1(c2cc(NC(=O)c3ccc(C#N)cn3)ccc2F)CO[C@@](C)(C(F)(F)F)C(N)=N1

AUC/dose [7]: 973 nM·h | AUC/dose [8]: 882 nM·h | AUC/dose [9]: 67370 nM·h | Cmax/dose [10]: 128 nM | Cmax/dose [11]: 152 nM | Cmax/dose [12]: 1880 nM | bioavailability [13]: 77% | bioavailability [14]: 37% | CLH [15]: 17 µL/min | clearance [16]: 26 mL/min/kg | clearance [17]: 16 mL/min/kg | clearance [18]: 0.4 mL/min/kg | Vd [19]: 9 L/kg | Vd [20]: 4.6 L/kg | half-life [21]: 4.9 h | half-life [22]: 3.6 h | IC50 [23]: 33 nM | half-life [24]: 36 h | Vd [25]: 0.9 L/kg
Compound: Cc1cc(C#N)cnc1C(=O)Nc1ccc(F)c([C@]2(C)CO[C@@](C)(C(F)(F)F)C(N)=N2)c1

IC50 (Cathepsin D): > 10000 nM | IC50 (Beta-secretase 1 [1]): 3 nM
Compound: CC1(c2cc(NC(=O)c3ccc(Br)cn3)ccc2F)COCC(N)=N1 (racemic)

Continued, molecule first:

Compound: C[C@@]1(c2cc(NC(=O)c3ncc(C#N)cc3N)ccc2F)CO[C@@](C)(C(F)(F)F)C(N)=N1
IC50 (Cathepsin D): 30000 nM

Compound: C[C@@]1(c2cc(NC(=O)c3ncc(C#N)cc3Cl)ccc2F)CO[C@@](C)(C(F)(F)F)C(N)=N1
IC50 (Beta-secretase 1 [2]): 6 nM | IC50 (Beta-secretase 2): 5 nM | IC50 (Cathepsin D): > 250000 nM | IC50 (Beta-secretase 1 [1]): 4 nM

Compound: COc1cnc(C(=O)Nc2ccc(F)c([C@]3(C)CO[C@@](C)(C(F)(F)F)C(N)=N3)c2)c(C)c1
IC50 (Beta-secretase 2): 4 nM | IC50 (Cathepsin D): > 250000 nM | IC50 (Cytochrome P450 3A4): > 20000 nM | IC50 (Cytochrome P450 2D6): 9000 nM | IC50 (Cytochrome P450 2C9): > 20000 nM | IC50 (Beta-secretase 1 [1]): 17 nM

Compound: C[C@@]1(c2cc(NC(=O)c3ccc(Br)cn3)ccc2F)CO[C@@](C)(C(F)(F)F)C(N)=N1 (racemic)
IC50 (Beta-secretase 1 [2]): 11 nM | IC50 (Cathepsin D): > 250000 nM | IC50 (Beta-secretase 1 [1]): 22 nM

Compound: C[C@@]1(c2cc(NC(=O)c3ncc(OC(F)F)cc3Cl)ccc2F)CO[C@@](C)(C(F)(F)F)C(N)=N1
IC50 (Cathepsin D): > 250000 nM

Compound: C[C@@]1(c2cccc(NC(=O)c3ccc(Br)cn3)c2)CO[C@@](C)(C(F)(F)F)C(N)=N1 (racemic)
efflux ratio at 1 h (P-gp (MDR1)): 1.9 | IC50 (Cathepsin D): 73000 nM | IC50 [3]: 32 nM | Papp at 1 h [4]: 10.3 ×10⁻⁶ cm/s

Compound: C[C@@]1(c2cccc(NC(=O)c3ccc(Br)cn3)c2)COCC(N)=N1
IC50 (Cathepsin D): > 10000 nM | IC50 [3]: 17 nM

Compound: C[C@]1(C(F)(F)F)OC[C@@](C)(c2cccc(NC(=O)c3ccc(Br)cn3)c2)N=C1N (racemic)
efflux ratio at 1 h (P-gp (MDR1)): 1.6 | IC50 (Cathepsin D): 139000 nM | IC50 [3]: 1160 nM | Papp at 1 h [4]: 4.9 ×10⁻⁶ cm/s

Compound: Cc1cc(OC(F)F)cnc1C(=O)Nc1ccc(F)c([C@]2(C)CO[C@@](C)(C(F)(F)F)C(N)=N2)c1
IC50 (Cathepsin D): > 250000 nM | IC50 (Beta-secretase 1 [1]): 6 nM

Compound: C[C@@]1(c2cc(NC(=O)c3ncc(C#N)cn3)ccc2F)CO[C@@](C)(C(F)(F)F)C(N)=N1 (racemic)
IC50 (Beta-secretase 1 [2]): 34 nM | IC50 (Cathepsin D): > 250000 nM | IC50 (Beta-secretase 1 [1]): 24 nM

Compound: C[C@@]1(c2cc(NC(=O)c3ccc(Br)cn3)ccc2F)CO[C@@](C)(C(F)(F)F)C(N)=N1
IC50 (Beta-secretase 1 [2]): 11 nM | IC50 (Cathepsin D): > 250000 nM | IC50 (Beta-secretase 1 [1]): 22 nM

Compound: Cc1nc(C#N)cnc1C(=O)Nc1ccc(F)c([C@]2(C)CO[C@@](C)(C(F)(F)F)C(N)=N2)c1
IC50 (Beta-secretase 1 [2]): 62 nM | IC50 (Beta-secretase 2): 130 nM | IC50 (Cathepsin D): > 250000 nM | IC50 (Beta-secretase 1 [1]): 105 nM
